Laboratory results from ChEMBL document CHEMBL4270565, “Design, synthesis and antimicrobial evaluation of propylene-tethered ciprofloxacin-isatin hybrids” (Eur J Med Chem, 2018).
Values after ≈ are worked out from the molar mass of the structure shown.

Experiments:
Klebsiella pneumoniae [1] = experiment: Antibacterial activity against extended-spectrum beta-lactamase harboring Klebsiella pneumoniae ATCC 700603 after 18 to 24 hrs by two-fold serial dilution method; assay type: functional
Method in brief: (§1)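 Agar two-fold serial dilution in Mueller-Hinton agar. Strains came from the Chinese Center for Disease Control and Prevention. Compounds were dissolved in 0.1 N NaOH and water, then diluted in melted agar to final levels stepping down from 128. Plates were inoculated with bacterial cfu and incubated at 35 C for 18–24 h. MIC is the lowest concentration giving 90% growth inhibition.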

Proteus mirabilis = experiment: Antibacterial activity against Proteus mirabilis 13-1 after 18 to 24 hrs by two-fold serial dilution method; assay type: functional
Method in brief: (§2)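 Agar two-fold dilution MIC. Compounds were dissolved in 0.1 N NaOH and water, then serially diluted in melted Mueller-Hinton agar, with top concentrations starting at 128. Plates were inoculated at about 10 cfu and incubated at 35 °C for 18–24 h. MIC was taken as the lowest concentration giving 90% inhibition of growth.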

Escherichia coli [2] = experiment: Antibacterial activity against extended-spectrum beta-lactamase harboring Escherichia coli ATCC 35218 after 18 to 24 hrs by two-fold serial dilution method; assay type: functional; method in brief: as §1
[3] = system: Mycobacterium tuberculosis; experiment: Antimycobacterial activity against Mycobacterium tuberculosis H37Rv after 7 days; assay type: functional; conditions: 168 h
Method in brief: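 Rapid direct susceptibility test in 48-well plates. Two-fold dilutions of compound from DMSO stocks were mixed with an equal volume of bacterial suspension. Medium-only wells served as growth controls and water-only wells as no-growth controls. Plates were sealed and held at 37 C in a humid box, and controls were checked at 3 days. MIC (90% growth inhibition) was read visually by high-magnification observation of the cells and re-read at 7 days.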

Enterococcus faecalis [4] = experiment: Antibacterial activity against Enterococcus faecalis ATCC 29212 after 18 to 24 hrs by two-fold serial dilution method; assay type: functional; method in brief: as §2
[5] = system: Staphylococcus epidermidis; experiment: Antibacterial activity against methicillin-sensitive Staphylococcus epidermidis ATCC 12228 after 18 to 24 hrs by two-fold serial dilution method; assay type: functional; method in brief: as §2
Proteus vulgaris = experiment: Antibacterial activity against Proteus vulgaris ATCC 29905 after 18 to 24 hrs by two-fold serial dilution method; assay type: functional; method in brief: as §2
[6] = Cytotoxicity against African green monkey Vero cells assessed as reduction in cell viability after 72 hrs by MTT assay; assay type: cell-based; conditions: chlorocebus sabaeus
Method in brief: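 VERO cells were kept in MEM with Earle's salts and 10% FBS at 37 °C, 5% CO2. They were seeded in 96-well plates and allowed to recover for 24 h. Cells were then exposed to compounds in DMSO over a series from 1000 down to 4 for 72 h. Viability was read by MTT, and CC50 was calculated by Bliss analysis.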

[7] = system: Stenotrophomonas maltophilia; experiment: Antibacterial activity against Stenotrophomonas maltophilia ATCC 13636 after 18 to 24 hrs by two-fold serial dilution method; assay type: functional; method in brief: as §2
Staphylococcus aureus [8] = experiment: Antibacterial activity against methicillin-sensitive Staphylococcus aureus ATCC 29213 after 18 to 24 hrs by two-fold serial dilution method; assay type: functional; method in brief: as §1
Escherichia coli [9] = experiment: Antibacterial activity against extended-spectrum beta-lactamase deficient Escherichia coli ATCC 25922 after 18 to 24 hrs by two-fold serial dilution method; assay type: functional; method in brief: as §2
[10] = system: Acinetobacter calcoaceticus; experiment: Antibacterial activity against Acinetobacter calcoaceticus ATCC 19606 after 18 to 24 hrs by two-fold serial dilution method; assay type: functional; method in brief: as §2
Enterococcus faecium [11] = experiment: Antibacterial activity against Enterococcus faecium 13-7 after 18 to 24 hrs by two-fold serial dilution method; assay type: functional; method in brief: as §2
Enterococcus faecium [12] = experiment: Antibacterial activity against Enterococcus faecium ATCC 700221 after 18 to 24 hrs by two-fold serial dilution method; assay type: functional; method in brief: as §2
Staphylococcus aureus [13] = experiment: Antibacterial activity against methicillin-resistant Staphylococcus aureus ATCC 33591 after 18 to 24 hrs by two-fold serial dilution method; assay type: functional; method in brief: as §1
Enterobacter cloacae = experiment: Antibacterial activity against Enterobacter cloacae ATCC 43560 after 18 to 24 hrs by two-fold serial dilution method; assay type: functional
Klebsiella pneumoniae [14] = experiment: Antibacterial activity against extended-spectrum beta-lactamase deficient Klebsiella pneumoniae 15-2 after 18 to 24 hrs by two-fold serial dilution method; assay type: functional; method in brief: as §2
Providencia rettgeri = experiment: Antibacterial activity against Providencia rettgeri ATCC 31052 after 18 to 24 hrs by two-fold serial dilution method; assay type: functional; method in brief: as §2
Citrobacter freundii = experiment: Antibacterial activity against extended-spectrum beta-lactamase harboring Citrobacter freundii ATCC 43864 after 18 to 24 hrs by two-fold serial dilution method; assay type: functional; method in brief: as §1
Serratia marcescens = experiment: Antibacterial activity against Serratia marcescens ATCC 21074 after 18 to 24 hrs by two-fold serial dilution method; assay type: functional; method in brief: as §2
Klebsiella aerogenes = experiment: Antibacterial activity against Enterobacter aerogenes ATCC 13048 after 18 to 24 hrs by two-fold serial dilution method; assay type: functional; method in brief: as §2
Enterococcus faecalis [15] = experiment: Antibacterial activity against Enterococcus faecalis ATCC 51299 after 18 to 24 hrs by two-fold serial dilution method; assay type: functional; method in brief: as §2
Pseudomonas aeruginosa = experiment: Antibacterial activity against Pseudomonas aeruginosa ATCC 27853 after 18 to 24 hrs by two-fold serial dilution method; assay type: functional; method in brief: as §2
[16] = system: Staphylococcus epidermidis; experiment: Antibacterial activity against methicillin-resistant Staphylococcus epidermidis 13-3 after 18 to 24 hrs by two-fold serial dilution method; assay type: functional; method in brief: as §1
Morganella morganii = experiment: Antibacterial activity against Morganella morganii ATCC 25830 after 18 to 24 hrs by two-fold serial dilution method; assay type: functional; method in brief: as §2
[17] = Tmax in ICR mouse at 50 mg/kg, po administered as single dose by HPLC analysis; assay type: ADME, organism-based; conditions: in vivo
Method in brief: (§3)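 Mice (3 per group), fasted overnight, given a single oral dose of 50 mg/kg as a suspension in 0.5% CMC. Jugular vein blood taken at 0.25, 0.5, 1, 2, 4, 6, 8 and 24 h. Serum proteins precipitated with acetonitrile and centrifuged; the dried supernatant was redissolved in acetonitrile for HPLC. PK parameters were derived directly from the concentration–time data.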

[18] = Cmax in ICR mouse at 50 mg/kg, po administered as single dose by HPLC analysis; assay type: ADME, organism-based; design: dose 50 mg/kg, route oral; conditions: in vivo; method in brief: as §3
[19] = AUC (0 to infinity) in ICR mouse at 50 mg/kg, po administered as single dose by HPLC analysis; assay type: ADME, organism-based; design: dose 50 mg/kg, route oral, time infinity; conditions: in vivo; method in brief: as §3

SMILES: CO/N=C1\C(=O)N(CCCN2CCN(c3cc4c(cc3F)c(=O)c(C(=O)OCCCN3C(=O)/C(=N/OC)c5cc(C)ccc53)cn4C3CC3)CC2)c2ccc(C)cc21
- MIC90 (Klebsiella pneumoniae [1]): 32 µg/mL (≈ 40.4 µM)
- MIC90 (Proteus mirabilis): 64 µg/mL (≈ 80.8 µM)
- MIC90 (Escherichia coli [2]): 16 µg/mL (≈ 20.2 µM)
- MIC90 [3]: 25 µg/mL (≈ 31.6 µM)
- MIC90 (Enterococcus faecalis [4]): 32 µg/mL (≈ 40.4 µM)
- MIC90 [5]: 16 µg/mL (≈ 20.2 µM)
- MIC90 (Proteus vulgaris): 32 µg/mL (≈ 40.4 µM)
- CC50 at 72 h [6]: 16 µg/mL (≈ 20.2 µM)
- MIC90 [7]: 64 µg/mL (≈ 80.8 µM)
- MIC90 (Staphylococcus aureus [8]): 32 µg/mL (≈ 40.4 µM)
- MIC90 (Escherichia coli [9]): 8 µg/mL (≈ 10.1 µM)
- MIC90 [10]: 64 µg/mL (≈ 80.8 µM)
- MIC90 (Enterococcus faecium [11]): > 128 µg/mL
- MIC90 (Enterococcus faecium [12]): 128 µg/mL (≈ 162 µM)
- MIC90 (Staphylococcus aureus [13]): 32 µg/mL (≈ 40.4 µM)
- MIC90 (Enterobacter cloacae): 16 µg/mL (≈ 20.2 µM)
- MIC90 (Klebsiella pneumoniae [14]): 16 µg/mL (≈ 20.2 µM)
- MIC90 (Providencia rettgeri): 32 µg/mL (≈ 40.4 µM)
- MIC90 (Citrobacter freundii): 32 µg/mL (≈ 40.4 µM)
- MIC90 (Serratia marcescens): 32 µg/mL (≈ 40.4 µM)
- MIC90 (Klebsiella aerogenes): 32 µg/mL (≈ 40.4 µM)
- MIC90 (Enterococcus faecalis [15]): 128 µg/mL (≈ 162 µM)
- MIC90 (Pseudomonas aeruginosa): 32 µg/mL (≈ 40.4 µM)
- MIC90 [16]: 64 µg/mL (≈ 80.8 µM)
- MIC90 (Morganella morganii): 64 µg/mL (≈ 80.8 µM)

SMILES: CCO/N=C1\C(=O)N(CCCN2CCN(c3cc4c(cc3F)c(=O)c(C(=O)OCCCN3C(=O)/C(=N/OCC)c5cc(C)ccc53)cn4C3CC3)CC2)c2ccc(C)cc21
- MIC90 (Klebsiella pneumoniae [1]): 128 µg/mL (≈ 156 µM)
- MIC90 (Proteus mirabilis): 64 µg/mL (≈ 78.1 µM)
- MIC90 (Escherichia coli [2]): 16 µg/mL (≈ 19.5 µM)
- MIC90 [3]: 50 µg/mL (≈ 61 µM)
- MIC90 (Enterococcus faecalis [4]): 64 µg/mL (≈ 78.1 µM)
- MIC90 [5]: 32 µg/mL (≈ 39 µM)
- MIC90 (Proteus vulgaris): 64 µg/mL (≈ 78.1 µM)
- CC50 at 72 h [6]: 64 µg/mL (≈ 78.1 µM)
- MIC90 [7]: 128 µg/mL (≈ 156 µM)
- MIC90 (Staphylococcus aureus [8]): 64 µg/mL (≈ 78.1 µM)
- MIC90 (Escherichia coli [9]): 16 µg/mL (≈ 19.5 µM)
- MIC90 [10]: 64 µg/mL (≈ 78.1 µM)
- MIC90 (Enterococcus faecium [11]): > 128 µg/mL
- MIC90 (Enterococcus faecium [12]): 128 µg/mL (≈ 156 µM)
- MIC90 (Staphylococcus aureus [13]): 128 µg/mL (≈ 156 µM)
- MIC90 (Enterobacter cloacae): 128 µg/mL (≈ 156 µM)
- MIC90 (Klebsiella pneumoniae [14]): 32 µg/mL (≈ 39 µM)
- MIC90 (Providencia rettgeri): 64 µg/mL (≈ 78.1 µM)
- MIC90 (Citrobacter freundii): 64 µg/mL (≈ 78.1 µM)
- MIC90 (Serratia marcescens): 64 µg/mL (≈ 78.1 µM)
- MIC90 (Klebsiella aerogenes): 64 µg/mL (≈ 78.1 µM)
- MIC90 (Enterococcus faecalis [15]): 128 µg/mL (≈ 156 µM)
- MIC90 (Pseudomonas aeruginosa): 128 µg/mL (≈ 156 µM)
- MIC90 [16]: 64 µg/mL (≈ 78.1 µM)
- MIC90 (Morganella morganii): 32 µg/mL (≈ 39 µM)

SMILES: O=C(O)c1cn(C2CC2)c2cc(N3CCNCC3)c(F)cc2c1=O [CIPROFLOXACIN]
- MIC90 (Klebsiella pneumoniae [1]): 0.5 µg/mL (≈ 1.51 µM)
- MIC90 (Proteus mirabilis): ≤ 0.03 µg/mL
- MIC90 (Escherichia coli [2]): ≤ 0.03 µg/mL
- MIC90 [3]: 0.78 µg/mL (≈ 2.35 µM)
- MIC90 (Enterococcus faecalis [4]): 0.5 µg/mL (≈ 1.51 µM)
- MIC90 [5]: 0.125 µg/mL (≈ 0.377 µM)
- MIC90 (Proteus vulgaris): ≤ 0.03 µg/mL
- CC50 at 72 h [6]: 128 µg/mL (≈ 386 µM)
- MIC90 [7]: 2 µg/mL (≈ 6.04 µM)
- MIC90 (Staphylococcus aureus [8]): 0.25 µg/mL (≈ 0.754 µM)
- MIC90 (Escherichia coli [9]): ≤ 0.03 µg/mL
- MIC90 [10]: 0.5 µg/mL (≈ 1.51 µM)
- Tmax [17]: 1.8 h
- MIC90 (Enterococcus faecium [11]): 128 µg/mL (≈ 386 µM)
- MIC90 (Enterococcus faecium [12]): 8 µg/mL (≈ 24.1 µM)
- MIC90 (Staphylococcus aureus [13]): 0.5 µg/mL (≈ 1.51 µM)
- Cmax [18]: 3130 ng/mL
- MIC90 (Klebsiella pneumoniae [14]): ≤ 0.03 µg/mL
- MIC90 (Providencia rettgeri): ≤ 0.03 µg/mL
- MIC90 (Citrobacter freundii): ≤ 0.03 µg/mL
- MIC90 (Serratia marcescens): 0.06 µg/mL (≈ 0.181 µM)
- MIC90 (Klebsiella aerogenes): ≤ 0.03 µg/mL
- MIC90 (Enterococcus faecalis [15]): 0.5 µg/mL (≈ 1.51 µM)
- AUC(0-inf) [19]: 17800 ng·h/mL
- MIC90 (Pseudomonas aeruginosa): 0.25 µg/mL (≈ 0.754 µM)
- MIC90 [16]: 64 µg/mL (≈ 193 µM)
- MIC90 (Morganella morganii): ≤ 0.03 µg/mL
